# Test results taken from ChEMBL document CHEMBL1149455, “Structure-activity relationship study of 1,4-dihydropyridine derivatives blocking N-type calcium channels” (Bioorg Med Chem Lett, 2006).
# How the values were obtained:
# [1] = target: Voltage-dependent N-type calcium channel subunit alpha-1B (Homo sapiens, UniProt Q00975); test: Inhibitory activity against N-type calcium channel by calcium influx into IMR32 cells; type: functional, cell-based, IMR-32
# [2] = target: Voltage-gated L-type calcium channel (Rattus norvegicus, UniProt P22002+Q02485+P27732); test: Inhibitory activity against L-type calcium channel in SD rat thoracic aorta by Magnus method; type: functional, tissue-based
# In short: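 Aortic ring held at 2 g resting tension and equilibrated 1 h. It was then exposed to high-K⁺ solution and then Tyrode's solution, 45 min each, and returned to high-K⁺. After maximal contraction, compound was added cumulatively at 90-min intervals to 10⁻⁹, 10⁻⁸, 10⁻⁷ and 10⁻⁶ M. IC50 was derived from inhibition of the K⁺-induced contraction.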
# Rattus norvegicus = test: Analgesic effect in rat following foot-pad injection of formalin at 30 mg/kg, po; type: functional
# Sequence of Voltage-dependent N-type calcium channel subunit alpha-1B (Q00975 whole entry): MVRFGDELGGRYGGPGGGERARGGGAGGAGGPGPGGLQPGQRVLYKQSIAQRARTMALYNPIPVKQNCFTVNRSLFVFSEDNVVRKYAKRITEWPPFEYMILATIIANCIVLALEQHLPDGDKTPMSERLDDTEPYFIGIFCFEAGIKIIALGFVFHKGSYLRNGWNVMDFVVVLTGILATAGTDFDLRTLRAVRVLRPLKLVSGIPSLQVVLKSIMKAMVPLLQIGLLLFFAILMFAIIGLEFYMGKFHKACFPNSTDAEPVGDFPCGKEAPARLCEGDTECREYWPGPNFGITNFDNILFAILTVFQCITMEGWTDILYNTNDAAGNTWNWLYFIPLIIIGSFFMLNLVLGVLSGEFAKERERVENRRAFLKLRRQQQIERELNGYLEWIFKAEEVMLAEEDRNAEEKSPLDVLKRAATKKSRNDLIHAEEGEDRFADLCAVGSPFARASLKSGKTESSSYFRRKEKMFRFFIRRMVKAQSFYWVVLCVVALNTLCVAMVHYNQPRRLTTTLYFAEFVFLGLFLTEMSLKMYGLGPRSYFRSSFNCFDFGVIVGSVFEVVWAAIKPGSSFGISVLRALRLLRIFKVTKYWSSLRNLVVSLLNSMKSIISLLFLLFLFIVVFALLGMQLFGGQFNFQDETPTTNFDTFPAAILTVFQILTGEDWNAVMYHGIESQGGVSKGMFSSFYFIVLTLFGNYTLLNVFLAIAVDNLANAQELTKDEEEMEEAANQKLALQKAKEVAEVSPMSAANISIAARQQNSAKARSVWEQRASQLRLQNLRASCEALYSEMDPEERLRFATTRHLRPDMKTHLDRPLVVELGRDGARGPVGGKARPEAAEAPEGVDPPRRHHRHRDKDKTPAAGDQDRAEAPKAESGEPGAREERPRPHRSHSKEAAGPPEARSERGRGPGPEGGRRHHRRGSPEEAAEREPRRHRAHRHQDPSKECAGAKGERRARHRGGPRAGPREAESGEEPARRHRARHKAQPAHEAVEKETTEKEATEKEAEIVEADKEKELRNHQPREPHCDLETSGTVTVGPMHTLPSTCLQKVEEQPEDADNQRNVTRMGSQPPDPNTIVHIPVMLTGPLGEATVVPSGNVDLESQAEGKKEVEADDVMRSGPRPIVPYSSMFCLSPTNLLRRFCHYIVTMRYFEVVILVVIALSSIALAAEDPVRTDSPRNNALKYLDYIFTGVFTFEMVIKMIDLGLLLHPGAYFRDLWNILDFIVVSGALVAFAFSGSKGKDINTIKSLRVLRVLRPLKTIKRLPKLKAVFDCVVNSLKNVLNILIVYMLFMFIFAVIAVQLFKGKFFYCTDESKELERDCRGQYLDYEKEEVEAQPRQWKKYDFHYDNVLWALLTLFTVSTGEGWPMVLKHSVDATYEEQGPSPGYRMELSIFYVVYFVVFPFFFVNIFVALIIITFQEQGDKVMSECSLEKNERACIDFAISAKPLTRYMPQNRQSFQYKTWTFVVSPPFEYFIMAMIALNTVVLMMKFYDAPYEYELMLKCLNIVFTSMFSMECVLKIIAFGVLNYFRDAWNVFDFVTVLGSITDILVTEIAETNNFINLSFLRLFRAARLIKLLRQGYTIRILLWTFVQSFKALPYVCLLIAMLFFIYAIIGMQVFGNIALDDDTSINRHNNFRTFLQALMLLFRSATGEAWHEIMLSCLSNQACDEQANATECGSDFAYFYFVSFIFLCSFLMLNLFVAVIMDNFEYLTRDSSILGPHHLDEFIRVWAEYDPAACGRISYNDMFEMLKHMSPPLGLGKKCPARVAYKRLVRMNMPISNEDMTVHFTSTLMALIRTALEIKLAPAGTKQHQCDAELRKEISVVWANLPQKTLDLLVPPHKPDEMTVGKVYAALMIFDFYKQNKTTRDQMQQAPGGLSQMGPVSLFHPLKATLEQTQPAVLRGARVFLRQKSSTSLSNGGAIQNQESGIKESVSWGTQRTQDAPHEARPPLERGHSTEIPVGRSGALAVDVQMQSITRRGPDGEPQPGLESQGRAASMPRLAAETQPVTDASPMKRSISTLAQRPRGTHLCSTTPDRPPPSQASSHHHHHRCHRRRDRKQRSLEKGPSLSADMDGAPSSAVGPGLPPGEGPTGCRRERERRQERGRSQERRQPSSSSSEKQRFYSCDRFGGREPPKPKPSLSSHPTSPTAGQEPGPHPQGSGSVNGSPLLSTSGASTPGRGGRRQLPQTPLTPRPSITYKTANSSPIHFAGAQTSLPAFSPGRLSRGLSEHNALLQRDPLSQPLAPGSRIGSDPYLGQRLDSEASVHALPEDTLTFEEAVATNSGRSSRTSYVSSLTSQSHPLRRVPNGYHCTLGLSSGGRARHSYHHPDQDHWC
SMILES,IC50 [1],IC50 [2],inhibition in vivo at 30 mg/kg (Rattus norvegicus)
CC1=NC(C)=C(C(=O)O)C(c2cccnc2)/C1=C(\O)OC/C=C/c1ccccc1 (stereo unspecified),24000 nM,190 nM,–
CC1=NC(C)=C(C(=O)O)C(c2ccsc2)/C1=C(\O)OC/C=C/c1ccccc1 (stereo unspecified),2900 nM,44 nM,–
CC1=NC(C)=C(C(=O)O)C(c2cccc(Cl)c2)/C1=C(\O)OCCC(c1ccccc1)c1ccccc1 (stereo unspecified),1100 nM,360 nM,–
CC1=NC(C)=C(C(=O)O)C(c2cccc(I)c2)/C1=C(\O)OC/C=C/c1ccccc1 (stereo unspecified),1700 nM,13 nM,–
CC1=NC(C)=C(C(=O)O)C(c2cccc(Cl)c2)/C1=C(\O)OC/C=C/c1ccc(C)cc1 (stereo unspecified),890 nM,6.8 nM,–
CC1=NC(C)=C(C(=O)O)C(c2cccc(Cl)c2)/C1=C(\O)OCc1ccc2ccccc2c1 (stereo unspecified),3900 nM,14 nM,–
CC1=NC(C)=C(C(=O)O)C(c2cccc(Cl)c2)/C1=C(\O)OCC(=O)Nc1ccccc1 (stereo unspecified),28000 nM,50 nM,–
CC1=NC(C)=C(C(=O)O)C(c2cccc(Cl)c2)/C1=C(\O)OC/C(C)=C/c1ccccc1 (stereo unspecified),680 nM,2.8 nM,–
CC1=C(C(=O)O)C(c2cccc(Cl)c2)C(C(=O)NC/C=C/c2ccccc2)=C(C)N1 (stereo unspecified),4500 nM,850 nM,–
CC1=NC(C)=C(C(=O)O)C(c2ccccc2)/C1=C(\O)OC/C=C/c1ccccc1 (stereo unspecified),2000 nM,9 nM,–
CC1=NC(C)=C(C(=O)O)C(c2cccc(Br)c2)/C1=C(\O)OC/C=C/c1ccccc1 (stereo unspecified),790 nM,10 nM,–
CC1=NC(C)=C(C(=O)O)C(c2cccc(Cl)c2)/C1=C(\O)OC/C=C/c1ccccc1 (stereo unspecified),1000 nM,20 nM,–
CC1=NC(C)=C(C(=O)O)C(c2cccc(C)c2)/C1=C(\O)OC/C=C/c1ccccc1 (stereo unspecified),1800 nM,76 nM,–
CC1=NC(C)=C(C(=O)O)C(c2ccccc2[N+](=O)[O-])/C1=C(\O)OC/C=C/c1ccccc1 (stereo unspecified),37000 nM,31 nM,–
CC1=NC(C)=C(C(=O)O)C(c2ccoc2)/C1=C(\O)OC/C=C/c1ccccc1 (stereo unspecified),11000 nM,130 nM,–
CC1=C(C(=O)O)C(c2cccc([N+](=O)[O-])c2)C(C(=O)OC/C=C/c2ccccc2)=C(C)N1 (stereo unspecified),3500 nM,46 nM,–
CC1=NC(C)=C(C(=O)O)C(c2cccc(Cl)c2)/C1=C(\O)OC/C=C/c1ccc(Cl)cc1 (stereo unspecified),1500 nM,5.8 nM,–
CC1=NC(C)=C(C(=O)O)C(c2cccc(F)c2)/C1=C(\O)OC/C=C/c1ccccc1 (stereo unspecified),1300 nM,20 nM,–
CC1=NC(C)=C(C(=O)O)C(c2cccc(Cl)c2)/C1=C(\O)OC/C=C/C1CCCCC1 (stereo unspecified),830 nM,3.7 nM,–
CC1=NC(C)=C(C(=O)O)C(c2ccc([N+](=O)[O-])cc2)/C1=C(\O)OC/C=C/c1ccccc1 (stereo unspecified),21000 nM,1600 nM,–
CC1=NC(C)=C(C(=O)O)C(c2cccc(Cl)c2)/C1=C(\O)OCC=C(c1ccccc1)c1ccccc1 (stereo unspecified),3900 nM,200 nM,–
CC1=NC(C)=C(C(=O)O)C(c2cccc(Cl)c2)/C1=C(\O)OC/C=C/c1ccncc1 (stereo unspecified),6200 nM,320 nM,–
CC1=NC(C)=C(C(=O)O)C(c2cccc(Cl)c2)/C1=C(\O)OCCC(c1ccccn1)c1ccccn1 (stereo unspecified),10000 nM,1600 nM,–
CC1=C(C(=O)O)C(c2cccc(Cl)c2)C(C(=O)OCCC(c2ccccc2)c2ccccc2)=C(C(F)(F)F)N1 (stereo unspecified),1700 nM,1800 nM,46%
COCCOC(=O)C1=C(C)NC(C)=C(C(=O)OC/C=C/c2ccccc2)C1c1cccc([N+](=O)[O-])c1 (stereo unspecified) [CILNIDIPINE],1600 nM,1.1 nM,46%
CC1=NC(C)=C(C(=O)O)C(c2cccc(C(=O)O)c2)/C1=C(\O)OC/C=C/c1ccccc1 (stereo unspecified),37000 nM,> 10000 nM,–
COC(=O)c1cccc(C2C(C(=O)O)=C(C)N=C(C)/C2=C(/O)OC/C=C/c2ccccc2)c1 (stereo unspecified),4600 nM,4400 nM,–
